Reference: ChEMBL document CHEMBL1121917, “Structure--activity relationships in a broad-spectrum anthelmintic series. Acid chloride phenylhydrazones. 1. Aryl substitutions and chloride variations” (1981)

What was measured:
Canis familiaris [1] = species on record: Canis familiaris; assay: Percent reduction in Uncinaria eggs per gram, after oral treatment of 100 mg/dog dose of compound in a single treatment; type: functional, Canis lupus familiaris, Egg
Procedure, shortened: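 Dogs naturally infected with Toxascaris leonina were experimentally infected with mixed Ancylostoma caninum and Uncinaria stenocephala larvae. Finely ground compound was given orally in gelatin capsules. Three egg count determinations were made before and three after treatment in each experiment.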

Canis familiaris [2] = species on record: Canis familiaris; assay: Percent reduction in Ancylostoma eggs per gram, after oral treatment of 100 mg/dog dose of compound in a single treatment; type: functional, Canis lupus familiaris, Egg
Procedure, shortened: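 Dogs naturally infected with Toxascaris leonina were experimentally infected with mixed Ancylostoma caninum and Uncinaria stenocephala larvae. Finely ground compound was given orally in gelatin capsules. Fecal egg counts were taken three times before and three times after treatment, and activity was taken as the fall in egg counts.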

Mus musculus [3] = species on record: Mus musculus; assay: Percent clearance of Nematospiroides dubius from mouse after oral treatment of 7.5 mg/mouse/day; type: functional
Procedure, shortened: (§1)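 Mice naturally carrying Syphacia obvelata were experimentally infected with Nematospiroides dubius and Hymenolepis nana, then grouped after a 2-week prepatency. Finely ground compound was suspended in aqueous 0.10% carboxymethylcellulose, 0.04% polysorbate 80 and 0.0042% polyparaben, and 0.1 mL was given orally by cannula once daily for 4 days to five mice. Necropsy followed 2 days later, scoring presence or absence of each parasite. Control clearance was subtracted from the treated clearance.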

Ovis aries [4] = assay: Percent reduction in Trichuris eggs per gram, after treatment with 100 mg/kg dose of compound perorally in sheep; type: functional, Egg; details: route oral
Procedure, shortened: (§2)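 Naturally parasitized lambs, dosed orally either with a suspension by stomach tube or with finely ground compound in gelatin capsules by balling gun. Activity was scored by the clinical test method, meaning a significant fall in helminth egg counts after treatment.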

Ovis aries [5] = assay: Percent reduction in Haemonchus eggs per gram, after treatment with 100 mg/kg dose of compound perorally in sheep; type: functional, Egg; details: route oral
Procedure, shortened: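 Naturally parasitized lambs received compound orally, either as the aqueous suspension by stomach tube or as finely ground powder in gelatin capsules by balling gun. Activity was judged by the clinical test method, as a significant decrease in posttreatment helminth egg counts.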

Ovis aries [6] = assay: Percent reduction in Oesophagostomum eggs per gram, after treatment with 100 mg/kg dose of compound perorally in sheep; type: functional, Egg; details: route oral
Procedure, shortened: (§3)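 Naturally parasitized lambs were dosed orally at the stated mg/kg. Dosing was either as a suspension of finely ground compound by stomach tube, or as ground compound weighed into gelatin capsules and given by balling gun. Activity was scored by the clinical test method: the decrease in posttreatment helminth eggs per gram.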

Ovis aries [7] = assay: Percent reduction in Moniezia eggs per gram, after treatment with 100 mg/kg dose of compound perorally in sheep; type: functional, Egg; details: route oral; procedure, shortened: as §3
Ovis aries [8] = assay: Percent reduction in Trichostrongylus eggs per gram, after treatment with 100 mg/kg dose of compound perorally in sheep; type: functional, Egg; details: route oral; procedure, shortened: as §2
Ovis aries [9] = assay: Percent reduction in Nematodirus eggs per gram, after treatment with 100 mg/kg dose of compound perorally in sheep; type: functional, Egg; details: route oral; procedure, shortened: as §3
Ovis aries [10] = assay: Percent reduction in Ostertagia eggs per gram, after treatment with 100 mg/kg dose of compound perorally in sheep; type: functional, Egg; details: route oral; procedure, shortened: as §3
Ovis aries [11] = assay: Percent reduction in Strongyloides eggs per gram, after treatment with 100 mg/kg dose of compound perorally in sheep; type: functional, Egg; details: route oral; procedure, shortened: as §2
Mus musculus [12] = species on record: Mus musculus; assay: Percent clearance of Nematospiroides dubius from mouse after oral treatment of 0.47 mg/mouse/day; type: functional; procedure, shortened: as §1
Mus musculus [13] = species on record: Mus musculus; assay: Percent clearance of Hymenolepis nana from mouse after oral treatment of 0.47 mg/mouse/day; type: functional; procedure, shortened: as §1

With `O=[N+]([O-])c1ccc(N/N=C(\Cl)c2ccccc2)cc1` the Reduction (Canis familiaris [1]) was 0%, the Reduction (Canis familiaris [2]) was 0% and the Parasite_Clearance (Mus musculus [3]) was 0%. For the same molecule, the Reduction (Ovis aries [4]) was 100%, the Reduction (Ovis aries [5]) was 0% and the Reduction (Ovis aries [6]) was 0%. The Reduction (Ovis aries [7]) was 100%, the Reduction (Ovis aries [8]) was 57% and the Reduction (Ovis aries [9]) was 0%. It also gave a Reduction (Ovis aries [10]) of 33% and a Reduction (Ovis aries [11]) of 58%.

For `Cl/C(=N\Nc1ccccc1)c1ccc(Br)cc1`, the Parasite_Clearance (Mus musculus [12]) was 100% and the Parasite_Clearance (Mus musculus [13]) was 100%.
